# Laboratory results taken from ChEMBL document CHEMBL4261550, “Triazolopyrimidines identified as reversible myeloperoxidase inhibitors” (Medchemcomm, 2017).
# Calls of active or inactive are those of the source. The rule behind the calls is not given here.
# Columns and labels:
# [1] = biological target: T1, Myeloperoxidase (Homo sapiens) (UniProt P05164); assay: Inhibition of human MPO assessed as reduction in enzyme-mediated chlorination by measuring reduction in HOCl formation at 10 uM preincubated for 10 mins followed by H2O2/NaCl addition and measured at 30 secs time interval for 5 mins by APF dye based fluorescence assay relative to control
# T1 sequence (whole entry): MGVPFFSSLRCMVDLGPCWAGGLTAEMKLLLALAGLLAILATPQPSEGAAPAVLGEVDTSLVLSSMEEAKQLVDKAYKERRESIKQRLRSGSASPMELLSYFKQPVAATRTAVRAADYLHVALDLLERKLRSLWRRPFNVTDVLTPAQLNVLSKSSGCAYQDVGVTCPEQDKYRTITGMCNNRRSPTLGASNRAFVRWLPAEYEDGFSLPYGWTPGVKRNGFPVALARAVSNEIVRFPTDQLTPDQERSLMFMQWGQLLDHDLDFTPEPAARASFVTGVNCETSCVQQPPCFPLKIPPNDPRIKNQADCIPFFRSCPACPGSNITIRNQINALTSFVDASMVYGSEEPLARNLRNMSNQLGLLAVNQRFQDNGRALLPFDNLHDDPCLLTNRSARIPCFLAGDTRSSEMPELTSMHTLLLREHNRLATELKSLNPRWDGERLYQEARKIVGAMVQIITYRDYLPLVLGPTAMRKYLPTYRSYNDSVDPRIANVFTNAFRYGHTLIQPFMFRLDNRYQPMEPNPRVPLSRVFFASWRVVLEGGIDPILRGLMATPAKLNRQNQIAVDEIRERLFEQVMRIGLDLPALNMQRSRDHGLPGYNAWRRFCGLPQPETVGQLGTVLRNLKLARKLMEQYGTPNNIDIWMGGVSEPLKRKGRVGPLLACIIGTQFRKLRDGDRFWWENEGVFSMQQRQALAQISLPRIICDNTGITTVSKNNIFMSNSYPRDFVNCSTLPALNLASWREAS
# Summary of the method: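 HTS APF chlorination, 1536-well: 1.75 nM human MPO with 20 μM H2O2 final, compound 10 μM final, preincubated 10 min; APF reagent added, fluorescence 485/535 nm read every 30 s for 5 min; slope normalized to DMSO (0%) and no-MPO wells (100% inhibition).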
# [2] = Hypochlorus scavenging activity at 10 uM in presence of sodium hypochlorite after 15 mins by APF dye based fluorescence assay relative to control; assay type: functional
# Summary of the method: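 NaOCl-scavenger counterscreen in 1536-well format: 50 μM NaOCl in place of MPO with APF reagent, compound 10 μM final; fluorescence intensity read after 15 min incubation; ≥20% loss of fluorescence flagged as interference.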
# [3] = biological target: T2, Myeloperoxidase (Homo sapiens, UniProt P05164); assay: (§1) Inhibition of human MPO assessed as reduction in enzyme-mediated chlorination by measuring reduction in HOCl formation preincubated for 10 mins followed by H2O2/NaCl addition and measured at 30 secs time interval for 5 mins by APF dye based fluorescence assay
# T2 sequence (P05164 whole entry): T1 sequence (whole entry)
# [4] = biological target: T2, Myeloperoxidase; assay: Inhibition of human MPO peroxidase activity in presence of H2O2 measured at 30 secs time interval for 5 mins by amplex red reagent based fluorescence assay
# [5] = Redox activity assessed as conversion of resazurin reagent to resorufin at 10 uM after 30 mins by fluorescence assay relative to control; assay type: physicochemical; details: 0.5 h
# Summary of the method: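 Redox counterscreen: compound 10 μM final incubated with 5 μM resazurin reagent (final) 30 min; fluorescence intensity read; normalized to a reactive styrylpyrimidotriazinedione standard at 10 μM as 100%.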
# [6] = biological target: Lactoperoxidase (Homo sapiens, UniProt P22079); assay: Inhibition of recombinant human LPO isoform-1 (26 to 712 residues) expressed in baculovirus infected insect cells assessed as reduction in H2O2-catalyzed 3,5-iodo tyrosine formation using 3-iodotyrosine and potassium iodide preincubated for 10 mins followed by 3,5-iodo tyrosine/potassium iodide/H2O2 addition and measured after 15 mins
# Summary of the method: (§2)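 LPO isoform 1 residues 26–712, baculovirus/T. ni expressed, purified by cation exchange, hydrophobic interaction and size exclusion; 2.0 nM in 100 mM KPi pH 7.4, 10 min rt preincubation with inhibitor; then 400 μM KI/240 μM 3-iodotyrosine mix and 20 μM H2O2 (added solutions); 3,5-iodotyrosine formation monitored.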
# [7] = biological target: T3, Eosinophil peroxidase (Homo sapiens, UniProt P11678); assay: Inhibition of eosinophil peroxidase (unknown origin)assessed as reduction in H2O2-catalyzed 3-bromo tyrosine formation using tyrosine and potassium bromide preincubated for 10 mins followed by tyrosine/potassium bromide/H2O2 addition and measured after 15 mins by RP-UPLC analysis
# T3 sequence (P11678 whole entry): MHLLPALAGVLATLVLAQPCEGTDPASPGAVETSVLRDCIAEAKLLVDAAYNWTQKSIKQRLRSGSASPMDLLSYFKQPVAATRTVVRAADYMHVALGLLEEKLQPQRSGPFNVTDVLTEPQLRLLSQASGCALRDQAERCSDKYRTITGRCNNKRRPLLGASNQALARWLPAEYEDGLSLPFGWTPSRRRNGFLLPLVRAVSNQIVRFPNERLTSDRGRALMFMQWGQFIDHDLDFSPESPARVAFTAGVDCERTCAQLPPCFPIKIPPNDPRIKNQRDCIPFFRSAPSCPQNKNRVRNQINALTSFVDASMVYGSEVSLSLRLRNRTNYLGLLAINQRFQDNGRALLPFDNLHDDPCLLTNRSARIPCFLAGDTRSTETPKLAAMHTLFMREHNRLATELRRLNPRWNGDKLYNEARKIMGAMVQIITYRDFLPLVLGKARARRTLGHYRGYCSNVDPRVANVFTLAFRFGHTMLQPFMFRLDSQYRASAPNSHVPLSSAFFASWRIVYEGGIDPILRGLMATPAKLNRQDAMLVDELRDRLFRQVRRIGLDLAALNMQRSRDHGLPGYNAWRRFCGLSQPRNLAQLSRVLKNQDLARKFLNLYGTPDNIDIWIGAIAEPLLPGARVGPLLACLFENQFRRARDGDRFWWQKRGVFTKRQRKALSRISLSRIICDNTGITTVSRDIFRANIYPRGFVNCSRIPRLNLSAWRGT
# Summary of the method: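 Commercial EPX, purity ≥98%, 0.6 μM, in 100 mM KPi pH 7.4, preincubated with inhibitor 10 min at rt; then 400 μM tyrosine/1200 μM KBr mix, followed by 20 μM H2O2 (added solutions); 3-bromotyrosine quantified by reversed-phase LC, column 60 °C, MeOH/TFA gradient.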
# [8] = biological target: MPO, mouse (Mus musculus, UniProt P11247); assay: as §1, with “mouse C-terminal His10 tagged” for “human”, “MPO (Met16 to Thr718 residues)” for “MPO”
# [9] = biological target: T1, Myeloperoxidase (Homo sapiens); assay: Substrate activity at human MPO assessed as reversion of enzyme to resting state at 40 uM in presence of H2O2 by stopped flow assay
# Summary of the method: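 Stopped-flow at 25 °C: syringe 1 with 2 μM MPO and 5 μM H2O2 in phosphate buffer, syringe 2 with inhibitor and 5 μM H2O2; equal volumes rapidly mixed, spectra acquired in PDA mode to follow several MPO species; representative of numerous replicates.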
# [10] = organism: Homo sapiens; assay: Selectivity ratio of IC50 for recombinant human LPO isoform-1 (26 to 712 residues) expressed in baculovirus infected insect cells to IC50 for human MPO; summary of the method: as §2
# Sequence of Lactoperoxidase (P22079 whole entry, the tested form may be a part, canonical isoform): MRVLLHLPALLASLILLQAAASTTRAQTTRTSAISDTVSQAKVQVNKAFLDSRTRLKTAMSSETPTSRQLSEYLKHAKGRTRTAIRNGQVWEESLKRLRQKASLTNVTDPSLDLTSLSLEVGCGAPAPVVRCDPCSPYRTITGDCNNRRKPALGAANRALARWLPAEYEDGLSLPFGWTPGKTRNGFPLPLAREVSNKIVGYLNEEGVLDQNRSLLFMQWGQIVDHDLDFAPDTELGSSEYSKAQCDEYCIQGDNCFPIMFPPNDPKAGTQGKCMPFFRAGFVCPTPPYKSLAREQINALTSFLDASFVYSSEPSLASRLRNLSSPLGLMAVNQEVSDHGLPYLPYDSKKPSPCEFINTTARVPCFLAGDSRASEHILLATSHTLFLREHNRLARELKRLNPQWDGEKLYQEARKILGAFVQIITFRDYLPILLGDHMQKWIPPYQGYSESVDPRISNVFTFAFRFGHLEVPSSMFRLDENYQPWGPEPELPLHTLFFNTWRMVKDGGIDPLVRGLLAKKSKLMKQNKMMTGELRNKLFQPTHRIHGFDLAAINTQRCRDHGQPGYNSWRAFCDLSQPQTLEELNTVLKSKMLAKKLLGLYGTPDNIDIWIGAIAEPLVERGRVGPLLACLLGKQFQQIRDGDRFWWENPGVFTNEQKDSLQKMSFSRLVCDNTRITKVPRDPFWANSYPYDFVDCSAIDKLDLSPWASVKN
# Sequence of MPO, mouse (P11247 whole entry, looked up): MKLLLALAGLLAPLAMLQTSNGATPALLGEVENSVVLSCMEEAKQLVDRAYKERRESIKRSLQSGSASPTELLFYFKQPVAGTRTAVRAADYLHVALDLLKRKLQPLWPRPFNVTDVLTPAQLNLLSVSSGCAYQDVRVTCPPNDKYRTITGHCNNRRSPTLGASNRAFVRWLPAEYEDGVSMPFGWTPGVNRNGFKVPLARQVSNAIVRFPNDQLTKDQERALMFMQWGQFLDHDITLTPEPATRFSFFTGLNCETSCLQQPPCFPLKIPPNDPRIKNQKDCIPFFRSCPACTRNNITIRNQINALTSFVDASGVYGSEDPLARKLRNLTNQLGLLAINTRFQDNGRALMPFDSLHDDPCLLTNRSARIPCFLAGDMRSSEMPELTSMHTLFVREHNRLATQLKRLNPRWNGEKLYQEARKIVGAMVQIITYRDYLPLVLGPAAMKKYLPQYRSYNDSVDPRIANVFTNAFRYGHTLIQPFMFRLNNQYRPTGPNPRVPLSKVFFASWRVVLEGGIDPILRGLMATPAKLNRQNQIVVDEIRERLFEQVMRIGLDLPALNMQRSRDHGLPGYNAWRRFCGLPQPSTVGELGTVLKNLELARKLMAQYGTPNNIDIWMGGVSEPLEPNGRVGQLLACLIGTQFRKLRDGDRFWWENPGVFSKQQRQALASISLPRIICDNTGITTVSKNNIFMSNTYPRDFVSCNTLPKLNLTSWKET
inhibition [1] [%],IC50 [3] [nM],IC50 [4] [nM],Activity [5],IC50 [6] [nM],IC50 [7] [nM],IC50 [8] [nM],Activity [9],SMILES,Activity [2] [%],Ratio IC50 [10]
30,360,840,Not Active,13000,160,230,Active,Nc1ccc(Oc2cc(Cl)c(Cl)cc2Cl)cn1,< 20,> 10
30,110,110,Not Active,> 30000,15,81,inactive,Nc1nc(OCc2ccccc2)c2[nH]nnc2n1,< 20,> 10
